ChEMBL document CHEMBL5712912, “Abnormal overexpression of G9a in melanoma cells promotes cancer progression via upregulation of the Notch1 signaling pathway” (Aging (Albany NY), 2020)
Calls of active or inactive are those of the source. The calls are words filed in the database; no cut-off is given here.

Key:
A-375 [1] = assay: Cytotoxicity against human A-375 cells assessed as effect on cell survival at <0.5 nM by CCK-8 assay; type: functional, cell-based
A-375 [2] = assay: Cytotoxicity against human A-375 cells assessed as reduction in cell viability by CCK-8 assay; type: functional, cell-based
Procedure, shortened: (§1)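 CCK8 proliferation assay. M14 or A375 cells, NICD plasmid-transfected where stated, were seeded at about 1000 cells per well, with 0.1% DMSO-treated cells as control. CCK8 reagent was added every 24 h and incubated 90 min at 37 °C, then OD read at 450 nm to build a proliferation curve. IC50 came from a dose-dependent viability series in A375.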

[3] = target: T1, Histone-lysine N-methyltransferase EHMT2 (Homo sapiens) (UniProt Q96KQ7); assay: Inhibition of G9a in human A-375 cells assessed as decrease in Notch1 expression at 2 uM by Western blot analysis; type: cell-based
T1 sequence (whole entry): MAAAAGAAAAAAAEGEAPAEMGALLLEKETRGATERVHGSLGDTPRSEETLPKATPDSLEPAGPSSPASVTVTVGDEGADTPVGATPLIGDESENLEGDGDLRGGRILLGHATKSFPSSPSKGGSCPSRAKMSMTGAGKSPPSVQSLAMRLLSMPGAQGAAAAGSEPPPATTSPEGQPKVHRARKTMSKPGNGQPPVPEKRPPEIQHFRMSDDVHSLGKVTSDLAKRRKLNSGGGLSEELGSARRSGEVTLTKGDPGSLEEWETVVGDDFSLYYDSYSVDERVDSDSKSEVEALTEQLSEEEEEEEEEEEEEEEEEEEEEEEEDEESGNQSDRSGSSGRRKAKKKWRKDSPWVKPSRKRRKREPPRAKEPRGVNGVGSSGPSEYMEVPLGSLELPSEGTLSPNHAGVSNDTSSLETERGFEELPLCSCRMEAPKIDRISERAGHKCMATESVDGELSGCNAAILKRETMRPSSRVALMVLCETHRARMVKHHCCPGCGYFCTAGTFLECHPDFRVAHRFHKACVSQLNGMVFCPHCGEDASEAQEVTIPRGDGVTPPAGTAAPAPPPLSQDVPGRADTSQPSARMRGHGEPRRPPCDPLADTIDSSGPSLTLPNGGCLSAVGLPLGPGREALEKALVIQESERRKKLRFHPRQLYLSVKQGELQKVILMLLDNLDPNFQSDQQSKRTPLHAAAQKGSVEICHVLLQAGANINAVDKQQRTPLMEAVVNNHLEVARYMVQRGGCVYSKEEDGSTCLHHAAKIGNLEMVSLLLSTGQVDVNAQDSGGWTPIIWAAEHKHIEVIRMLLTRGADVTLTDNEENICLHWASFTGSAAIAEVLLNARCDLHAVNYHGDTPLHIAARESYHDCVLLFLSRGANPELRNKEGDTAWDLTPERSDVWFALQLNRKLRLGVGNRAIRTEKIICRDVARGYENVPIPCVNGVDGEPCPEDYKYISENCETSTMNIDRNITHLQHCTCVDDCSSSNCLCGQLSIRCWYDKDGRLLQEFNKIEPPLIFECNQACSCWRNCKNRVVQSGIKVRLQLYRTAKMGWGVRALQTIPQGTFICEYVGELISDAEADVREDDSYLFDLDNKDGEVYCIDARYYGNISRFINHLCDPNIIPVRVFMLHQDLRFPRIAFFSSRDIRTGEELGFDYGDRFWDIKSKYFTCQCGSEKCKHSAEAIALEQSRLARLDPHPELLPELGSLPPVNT

[4] = target: T1, Histone-lysine N-methyltransferase EHMT2 (Homo sapiens); assay: Inhibition of G9a in human A-375 cells assessed as decrease in Hes1 expression at 2 uM by Western blot analysis; type: cell-based
[5] = target: T1, Histone-lysine N-methyltransferase EHMT2 (Homo sapiens); assay: Inhibition of G9a in human A-375 cells assessed as decrease in H3K9me2 expression at 2 uM by Western blot analysis; type: cell-based
[6] = target: T1, Histone-lysine N-methyltransferase EHMT2 (Homo sapiens); assay: Inhibition of G9a in human M14 cells assessed as decrease in Notch1 expression at 2 uM by Western blot analysis; type: cell-based
[7] = target: T1, Histone-lysine N-methyltransferase EHMT2 (Homo sapiens); assay: Inhibition of G9a in human M14 cells assessed as decrease in Hes1 expression at 2 uM by Western blot analysis; type: cell-based
[8] = target: T1, Histone-lysine N-methyltransferase EHMT2 (Homo sapiens); assay: Inhibition of G9a in human M14 cells assessed as decrease in H3K9me2 expression at 2 uM by Western blot analysis; type: cell-based
A-375 [9] = assay: Antiproliferative activity against human A-375 cells assessed as reduction in cell proliferation at 2 uM by CCK-8 assay; type: functional, cell-based; procedure, shortened: as §1
M14 [10] = assay: Antiproliferative activity against human M14 cells assessed as reduction in cell proliferation at 2 uM by CCK-8 assay; type: functional, cell-based; procedure, shortened: as §1
A-375 [11] = assay: Antiproliferative activity against human A-375 cells overexpressing NICD assessed as reduction in cell proliferation at 2 uM by CCK-8 assay; type: functional, cell-based; procedure, shortened: as §1
M14 [12] = assay: Antiproliferative activity against human M14 cells overexpressing NICD assessed as reduction in cell proliferation at 2 uM by CCK-8 assay; type: functional, cell-based; procedure, shortened: as §1
A-375 [13] = assay: Antiinvasive activity against human A-375 cells at 2 uM by transwell assay; type: functional, cell-based
Procedure, shortened: (§2)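 Transwell assay in M14 or A375 cells cultured in high-glucose DMEM with 10% FBS and penicillin/streptomycin; NICD overexpression plasmid transfected with Lipofectamine 2000. Invasion inserts coated with Matrigel diluted 1:6 in serum-free 1640 medium and set at 37 °C for 4 h; migration inserts uncoated, 5000 cells seeded. Control cells received DMSO. Migrated or invaded cells counted.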

M14 [14] = assay: Antiinvasive activity against human M14 cells at 2 uM by transwell assay; type: functional, cell-based; procedure, shortened: as §2
A-375 [15] = assay: Antimigratory activity against human A-375 cells at 2 uM by transwell assay; type: functional, cell-based; procedure, shortened: as §2
M14 [16] = assay: Antimigratory activity against human M14 cells at 2 uM by transwell assay; type: functional, cell-based; procedure, shortened: as §2
A-375 [17] = assay: Antiinvasive activity against human A-375 cells overexpressing NICD at 2 uM by transwell assay; type: functional, cell-based; procedure, shortened: as §2
M14 [18] = assay: Antiinvasive activity against human M14 cells overexpressing NICD at 2 uM by transwell assay; type: functional, cell-based; procedure, shortened: as §2
A-375 [19] = assay: Antimigratory activity against human A-375 cells overexpressing NICD at 2 uM by transwell assay; type: functional, cell-based; procedure, shortened: as §2
M14 [20] = assay: Antimigratory activity against human M14 cells overexpressing NICD at 2 uM by transwell assay; type: functional, cell-based; procedure, shortened: as §2
A-375 [21] = assay: Induction of apoptosis in human A-375 cells assessed as necrotic cells at 2 uM by Annexin V-FITC/PI staining based flow cytometry (reference value: 1.34%); type: functional
A-375 [22] = assay: Induction of apoptosis in human A-375 cells assessed as late apoptotic cells at 2 uM by Annexin V-FITC/PI staining based flow cytometry (reference value: 3.10%); type: functional
A-375 [23] = assay: Induction of apoptosis in human A-375 cells assessed as live cells at 2 uM by Annexin V-FITC/PI staining based flow cytometry (reference value: 95.1%); type: functional
A-375 [24] = assay: Induction of apoptosis in human A-375 cells assessed as early apoptotic cells at 2 uM by Annexin V-FITC/PI staining based flow cytometry (reference value: 0.43%); type: functional

Question: Which results are given for `COc1cc2c(NC3CCN(C(C)C)CC3)nc(N3CCC(F)(F)CC3)nc2cc1OCCCN1CCCC1`?
Answer: Activity (A-375 [1]): inactive; Activity (A-375 [2]): Dose-Dependent Effect; IC50 (A-375 [2]): 3.06 µM; inhibition [3]: Active; inhibition [4]: Active; inhibition [5]: Active; inhibition [6]: Active; inhibition [7]: Active; inhibition [8]: Active; Activity (A-375 [9]): Active; Activity (M14 [10]): Active; Activity (A-375 [11]): inactive; Activity (M14 [12]): inactive; Activity (A-375 [13]): Active; Activity (M14 [14]): Active; Activity (A-375 [15]): Active; Activity (M14 [16]): Active; Activity (A-375 [17]): inactive; Activity (M14 [18]): inactive; Activity (A-375 [19]): inactive; Activity (M14 [20]): inactive; Activity (A-375 [21]): 0.27%; Activity (A-375 [22]): 5.17%; Activity (A-375 [23]): 89.8%; Activity (A-375 [24]): 4.8%
